Converted amounts (≈) assume the structure as drawn.
Legend:
[1] = molecular target: T1, Acid-sensing ion channel 2 (Mus musculus, UniProt Q925H0); assay: Inhibition of pH 5.5-stimulated mouse ASIC2a homomer expressed in CHOK1 cells assessed as reduction in channel activation by VSD fluorescence assay; type: cell-based
T1 sequence (Q925H0 whole entry): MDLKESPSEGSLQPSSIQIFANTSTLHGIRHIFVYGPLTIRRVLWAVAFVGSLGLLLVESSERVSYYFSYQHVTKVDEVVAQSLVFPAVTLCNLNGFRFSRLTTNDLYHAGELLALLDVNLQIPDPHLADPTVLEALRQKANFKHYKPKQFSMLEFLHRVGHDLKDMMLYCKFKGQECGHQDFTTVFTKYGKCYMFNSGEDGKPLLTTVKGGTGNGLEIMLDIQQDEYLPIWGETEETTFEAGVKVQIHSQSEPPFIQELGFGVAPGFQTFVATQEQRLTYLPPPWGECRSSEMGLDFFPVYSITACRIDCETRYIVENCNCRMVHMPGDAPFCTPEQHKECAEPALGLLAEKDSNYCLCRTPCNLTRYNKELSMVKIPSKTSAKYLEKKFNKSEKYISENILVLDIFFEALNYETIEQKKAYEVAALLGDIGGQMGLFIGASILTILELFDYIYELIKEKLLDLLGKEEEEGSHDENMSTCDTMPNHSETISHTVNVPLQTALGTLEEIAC

[2] = molecular target: T2, Acid-sensing ion channel 1 (Mus musculus, UniProt Q6NXK8); assay: Inhibition of pH 6.6-stimulated mouse ASIC1a homomer expressed in CHOK1 cells assessed as reduction in channel activation by VSD fluorescence assay; type: cell-based
T2 sequence (Q6NXK8 whole entry): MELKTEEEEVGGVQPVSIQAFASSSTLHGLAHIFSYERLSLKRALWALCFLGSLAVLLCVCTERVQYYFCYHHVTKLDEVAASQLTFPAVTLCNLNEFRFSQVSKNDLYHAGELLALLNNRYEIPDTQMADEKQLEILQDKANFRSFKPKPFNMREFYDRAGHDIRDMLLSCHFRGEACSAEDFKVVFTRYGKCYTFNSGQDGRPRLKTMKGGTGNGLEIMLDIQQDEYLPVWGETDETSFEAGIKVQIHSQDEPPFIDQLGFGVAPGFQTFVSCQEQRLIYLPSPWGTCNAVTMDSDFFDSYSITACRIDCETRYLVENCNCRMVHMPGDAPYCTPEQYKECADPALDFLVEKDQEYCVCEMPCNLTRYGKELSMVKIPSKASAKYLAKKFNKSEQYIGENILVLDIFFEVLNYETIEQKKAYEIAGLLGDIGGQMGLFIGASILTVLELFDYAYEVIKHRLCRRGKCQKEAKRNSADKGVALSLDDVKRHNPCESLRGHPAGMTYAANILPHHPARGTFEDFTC

[3] = molecular target: T3, Acid-sensing ion channel 1/2 (Mus musculus, UniProt Q6NXK8+Q925H0); assay: Inhibition of pH 6.25-stimulated mouse ASIC1a/2a […] expressed in CHOK1 cells assessed as reduction in channel activation by VSD fluorescence assay; type: cell-based
T3 sequence (Q6NXK8 whole entry): T2 sequence (Q6NXK8 whole entry)
T3 sequence (Q925H0 whole entry): T1 sequence (Q925H0 whole entry)

[4] = Clearance in NMRI mouse at 1 mg/kg, iv by LC-MS/MS analysis; type: ADME, organism-based; details: in vivo
[5] = Oral bioavailability in NMRI mouse at 3 mg/kg by LC-MS/MS analysis; type: ADME, organism-based; details: in vivo
[6] = molecular target: Voltage-gated inwardly rectifying potassium channel KCNH2 (Homo sapiens, UniProt Q12809); assay: Inhibition of human ERG incubated for 4 hrs by fluorescence polarization assay
Method in brief: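 Human ERG inhibition measured at concentrations up to 30 μM.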

[7] = Cmax in NMRI mouse at 3 mg/kg, po by LC-MS/MS analysis; type: ADME, organism-based; parameters: dose 3 mg/kg, route oral; details: in vivo
Cytochrome P450 1A2 = molecular target: T4, Cytochrome P450 1A2 (Homo sapiens, UniProt P05177); assay: Inhibition of CYP1A2 (unknown origin) using pro-luciferin substrates in presence of NADPH by firefly luciferase reporter gene based P450-Glo assay; type: ADME
T4 sequence (P05177 whole entry): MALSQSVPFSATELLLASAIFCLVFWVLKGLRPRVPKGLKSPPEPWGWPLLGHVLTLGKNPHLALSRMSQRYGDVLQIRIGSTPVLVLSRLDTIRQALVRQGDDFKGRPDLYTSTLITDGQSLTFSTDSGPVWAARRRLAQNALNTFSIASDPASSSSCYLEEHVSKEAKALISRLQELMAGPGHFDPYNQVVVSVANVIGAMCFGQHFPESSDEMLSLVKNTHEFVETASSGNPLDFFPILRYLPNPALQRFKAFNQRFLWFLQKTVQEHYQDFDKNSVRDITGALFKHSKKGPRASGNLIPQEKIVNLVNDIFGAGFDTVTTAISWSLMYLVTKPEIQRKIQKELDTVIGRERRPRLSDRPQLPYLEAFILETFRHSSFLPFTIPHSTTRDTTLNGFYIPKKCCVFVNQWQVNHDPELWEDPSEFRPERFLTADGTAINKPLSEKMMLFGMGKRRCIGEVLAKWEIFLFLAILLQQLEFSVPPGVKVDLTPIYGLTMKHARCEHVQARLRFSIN

[8] = Volume of distribution in NMRI mouse at 1 mg/kg, iv by LC-MS/MS analysis; type: ADME, organism-based; details: in vivo
albumin = albumin (Homo sapiens, UniProt P02768); assay: Binding affinity to human serum albumin by NMR-based analysis; type: ADME; details: read-out: PPB (converted)
[9] = Ratio of drug level in brain to plasma of NMRI mouse at 1 mg/kg, iv measured after 2 to 8 hrs post dose; type: ADME, organism-based; details: read-out: BPR
[10] = Kinetic solubility of the compound at pH 7.4; type: physicochemical; details: buffer, read-out: Kinetic_solubility

Voltage-gated inwardly rectifying potassium channel KCNH2, sequence (Q12809 whole entry): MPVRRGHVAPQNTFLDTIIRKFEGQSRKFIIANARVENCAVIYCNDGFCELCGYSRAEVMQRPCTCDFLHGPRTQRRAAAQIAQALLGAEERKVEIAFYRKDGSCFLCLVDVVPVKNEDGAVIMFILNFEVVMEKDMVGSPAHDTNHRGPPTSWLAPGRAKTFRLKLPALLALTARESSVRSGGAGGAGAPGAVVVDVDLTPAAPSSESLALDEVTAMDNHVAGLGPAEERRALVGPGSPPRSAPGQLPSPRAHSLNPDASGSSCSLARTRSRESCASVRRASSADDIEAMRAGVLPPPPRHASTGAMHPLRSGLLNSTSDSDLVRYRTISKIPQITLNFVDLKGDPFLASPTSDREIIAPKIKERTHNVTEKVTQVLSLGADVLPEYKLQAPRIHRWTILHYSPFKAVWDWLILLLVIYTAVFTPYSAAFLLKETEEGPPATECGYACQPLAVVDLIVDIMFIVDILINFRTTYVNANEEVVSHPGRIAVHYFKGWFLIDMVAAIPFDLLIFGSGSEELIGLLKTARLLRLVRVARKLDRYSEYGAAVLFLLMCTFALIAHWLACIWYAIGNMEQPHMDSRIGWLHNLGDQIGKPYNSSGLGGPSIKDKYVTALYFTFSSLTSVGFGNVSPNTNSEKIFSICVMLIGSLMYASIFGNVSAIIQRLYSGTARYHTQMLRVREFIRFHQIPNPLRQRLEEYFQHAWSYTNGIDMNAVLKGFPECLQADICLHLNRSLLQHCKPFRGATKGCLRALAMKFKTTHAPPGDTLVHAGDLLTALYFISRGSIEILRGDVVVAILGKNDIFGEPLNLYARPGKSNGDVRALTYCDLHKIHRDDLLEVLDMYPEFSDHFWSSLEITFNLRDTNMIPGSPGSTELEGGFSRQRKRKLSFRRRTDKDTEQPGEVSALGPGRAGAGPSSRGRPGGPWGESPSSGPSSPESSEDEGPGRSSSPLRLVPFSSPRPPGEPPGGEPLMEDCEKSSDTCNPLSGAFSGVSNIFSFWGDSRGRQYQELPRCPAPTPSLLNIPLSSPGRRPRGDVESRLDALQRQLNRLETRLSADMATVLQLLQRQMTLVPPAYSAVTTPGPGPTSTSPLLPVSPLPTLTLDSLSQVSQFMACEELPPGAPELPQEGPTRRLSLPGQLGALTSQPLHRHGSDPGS
albumin, sequence (P02768 whole entry): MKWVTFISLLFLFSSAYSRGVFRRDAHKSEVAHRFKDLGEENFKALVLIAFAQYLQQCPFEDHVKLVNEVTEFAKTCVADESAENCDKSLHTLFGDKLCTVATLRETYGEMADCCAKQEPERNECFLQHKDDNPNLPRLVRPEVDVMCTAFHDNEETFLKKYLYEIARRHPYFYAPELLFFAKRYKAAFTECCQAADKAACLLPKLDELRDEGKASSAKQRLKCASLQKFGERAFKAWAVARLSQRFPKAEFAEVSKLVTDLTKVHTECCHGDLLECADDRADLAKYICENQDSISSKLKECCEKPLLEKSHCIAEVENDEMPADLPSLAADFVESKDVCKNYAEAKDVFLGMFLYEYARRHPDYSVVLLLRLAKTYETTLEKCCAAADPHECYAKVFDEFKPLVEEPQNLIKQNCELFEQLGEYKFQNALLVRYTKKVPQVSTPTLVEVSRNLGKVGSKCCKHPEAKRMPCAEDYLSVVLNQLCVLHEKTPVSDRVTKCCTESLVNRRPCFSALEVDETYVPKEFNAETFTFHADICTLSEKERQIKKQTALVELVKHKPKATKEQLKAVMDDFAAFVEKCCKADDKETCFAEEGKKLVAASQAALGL

IC50 [1] | IC50 [2] | IC50 [3] | SMILES | other results
> 30 µM | > 30 µM | > 30 µM | Cc1nn(-c2ccc3c(c2)NCC3)c(C)c1-c1ccc(F)cc1 | –
> 30 µM | > 30 µM | > 30 µM | Cc1nn(-c2ccc(C#N)cc2)c(C)c1-c1ccc(F)cc1 | –
17 µM | > 30 µM | > 30 µM | Cc1nn(-c2ncnc3c2CNC3)c(C)c1-c1ccc(F)cc1 | clearance [4]: 34 mL/min/kg; bioavailability [5]: 100%; IC50 [6]: > 30 µM; Cmax [7]: 2600 nM; IC50 (Cytochrome P450 1A2): 0.8 µM; Vd [8]: 1.4 L/kg; fraction unbound (albumin): 0.06; Kp [9]: 1.3; solubility kinetic [10]: 32 µg/mL (≈ 103 µM)
6.1 µM | > 30 µM | 8.5 µM | Cc1nn(-c2ccc(CN)cn2)c(C)c1-c1ccc(F)cc1 | –
> 30 µM | > 30 µM | > 30 µM | Cc1ccc(-c2c(C)nn(-c3ccc(CN)cc3)c2C)cc1F | –
11.7 µM | > 30 µM | > 30 µM | Cc1nn(-c2ccc(CCN)cc2)c(C)c1-c1ccc(F)cc1 | –
> 30 µM | > 30 µM | > 30 µM | Cc1nn(-c2ccc(CN)cc2)c(C)c1-c1ccc(Cl)cc1 | –
8.7 µM | > 30 µM | > 30 µM | Cc1nn(-c2ccc(C(C)N)cc2)c(C)c1-c1ccc(F)cc1 (configuration not stated) | –
> 30 µM | > 30 µM | > 30 µM | Cc1nn(-c2ccc3c(c2)NCC3)c(C)c1-c1cccc(F)c1 | –
> 30 µM | > 30 µM | > 30 µM | Cc1nn(-c2ncnc3c2CNC3)c(C)c1-c1cccc(F)c1 | –
> 30 µM | > 30 µM | > 30 µM | Cc1nn(-c2ccc(CN)cc2)c(C)c1-c1ccc(C(F)(F)F)cc1 | –
> 30 µM | > 30 µM | > 30 µM | Cc1nn(-c2ccc(CN)cc2)c(C)c1-c1ccc(CN)cc1 | –
> 30 µM | > 30 µM | > 30 µM | Cc1nn(-c2ccc(CN)nc2)c(C)c1-c1ccc(F)cc1 | –
18.9 µM | > 30 µM | 10.9 µM | Cc1nn(-c2ccc(CN)cc2)c(C)c1-c1ccc(F)cc1 | clearance [4]: 224 mL/min/kg; bioavailability [5]: 60%; IC50 [6]: > 30 µM; Cmax [7]: 90 nM; IC50 (Cytochrome P450 1A2): 0.4 µM; Vd [8]: 50.9 L/kg; fraction unbound (albumin): 0.07; Kp [9]: 61; solubility kinetic [10]: 73 µg/mL (≈ 247 µM)
16.8 µM | > 30 µM | > 30 µM | Cc1nn(Cc2ccc(CN)cc2)c(C)c1-c1ccc(F)cc1 | –
> 30 µM | > 30 µM | > 30 µM | Cc1nn(-c2ncnc3c2CN(C)C3)c(C)c1-c1cccc(F)c1 | –
9.9 µM | > 30 µM | 11.3 µM | Cc1nn(-c2ccc3c(c2)CNC3)c(C)c1-c1cccc(F)c1 | –
16.3 µM | > 30 µM | > 30 µM | COc1ccc(-c2c(C)nn(-c3ccc(CN)cc3)c2C)cc1 | –
15.6 µM | > 30 µM | > 30 µM | Cc1nn(-c2cccc(CN)c2)c(C)c1-c1ccc(F)cc1 | –
8.2 µM | > 30 µM | > 30 µM | Cc1nn(-c2ccc3c(c2)CNC3)c(C)c1-c1ccc(F)cc1 | IC50 [6]: > 30 µM; IC50 (Cytochrome P450 1A2): 0.2 µM; fraction unbound (albumin): 0.05; solubility kinetic [10]: 56 µg/mL (≈ 182 µM)
8.8 µM | > 30 µM | > 30 µM | Cc1ccc(-c2c(C)nn(-c3ccc(CN)cc3)c2C)cc1 | –
> 30 µM | > 30 µM | > 30 µM | Cc1ccc(-c2c(C)nn(-c3ccc(CN)cc3)c2C)cn1 | –
4.3 µM | > 30 µM | > 30 µM | Cc1nn(-c2ccc(CN)cc2)c(C)c1-c1cccc(F)c1 | –
> 30 µM | > 30 µM | > 30 µM | NCc1ccc(-n2cc(-c3ccc(F)cc3)cn2)cc1 | –
169 µM | 56.9 µM | 45.2 µM | N=C(N)c1ccc(/N=N/Nc2ccc(C(=N)N)cc2)cc1 [DIMINAZENE] | –

Reference: ChEMBL document CHEMBL4339228, “Identification of Isoform 2 Acid-Sensing Ion Channel Inhibitors as Tool Compounds for Target Validation Studies in CNS” (ACS Med Chem Lett, 2019)
